system: Rattus norvegicus; test: Neurite length after administration (1 uM) in rat cortical neurons; assay type: functional
In short: (§1)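 E18 Sprague-Dawley rat fetal cortical neurons were plated at 5000 cells/cm² on poly-L-lysine in DMEM with 10% FBS and penicillin/streptomycin for 24 h. They were then switched to serum-free Neurobasal with 2% B27 containing the sample, with 0.5% ethanol as vehicle control. Cells were fixed in PFA and stained with anti-MAP2 (1:1000, overnight, 4 °C) and peroxidase/DAB. Primary process length was averaged over 100 random neurons.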

| Structure (SMILES) | Activity [µm] |
| --- | --- |
| C=CCc1ccc(OC)c(-c2ccc(OC)c(CC=C)c2)c1 | 111 |
| C=CCc1ccc(O)c(-c2ccc(O)c(CCC)c2)c1 | 150 |
| C=CCc1ccc(OC)c(-c2ccc(O)c(CC=C)c2)c1 | 123 |
| CCCc1ccc(O)c(-c2ccc(O)c(CCC)c2)c1 | 102 |
| C=CCc1ccc(O)c(-c2ccc(O)c(CC=C)c2)c1 [HONOKIOL] | 142 |
| C=CCc1cc(-c2cc(CCC)ccc2O)ccc1O | 120 |
| C=CCc1ccc(O)c(-c2ccc(OC)c(CC=C)c2)c1 [METHYLHONOKIOL] | 114 |

system: Rattus norvegicus; test: Neurite length after administration (0.1 uM) in rat cortical neurons; assay type: functional; in short: as §1

| Structure (SMILES) | Activity [µm] |
| --- | --- |
| C=CCc1ccc(OC)c(-c2ccc(OC)c(CC=C)c2)c1 | 112 |
| C=CCc1ccc(O)c(-c2ccc(O)c(CCC)c2)c1 | 128 |
| C=CCc1ccc(OC)c(-c2ccc(O)c(CC=C)c2)c1 | 133 |
| CCCc1ccc(O)c(-c2ccc(O)c(CCC)c2)c1 | 101 |
| C=CCc1ccc(O)c(-c2ccc(O)c(CC=C)c2)c1 [HONOKIOL] | 139 |
| C=CCc1cc(-c2cc(CCC)ccc2O)ccc1O | 103 |
| C=CCc1ccc(O)c(-c2ccc(OC)c(CC=C)c2)c1 [METHYLHONOKIOL] | 113 |

— ChEMBL document CHEMBL1146744, “Efficient synthesis and structure-activity relationship of honokiol, a neurotrophic biphenyl-type neolignan” (2004)
